Measured values as given in ChEMBL document CHEMBL1156941, “Discovery of small molecule isozyme non-specific inhibitors of mammalian acetyl-CoA carboxylase 1 and 2” (Bioorg Med Chem Lett, 2010).

Assays:
Acetyl-CoA carboxylase 2 = Acetyl-CoA carboxylase 2 (Homo sapiens, UniProt O00763); assay: Inhibition of human recombinant ACC2 expressed in CHO cells after 1 hr by fluorescence reader; format: cell-based
Procedure, shortened: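 Purified recombinant human ACC2, from conditioned medium captured on avidin resin and eluted with biotin, then dialyzed. Compounds in DMSO, final DMSO 1%. Run 1 h at room temperature. ADP measured by Transcreener fluorescence polarization after a further 1 h.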

Acetyl-CoA carboxylase 1 = Acetyl-CoA carboxylase 1 (Rattus norvegicus, UniProt P11497); assay: Inhibition of rat liver ACC1 after 7 mins by liquid scintillation counter
[1] = Clearance in rat at 1 mg/kg, iv; format: ADME, organism-based; parameters: dose 1 mg/kg, route intravenous; conditions: in vivo
Procedure, shortened: (§1)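 Rat pharmacokinetics. Intravenous dose 1 mg/kg, giving CL in mL/min/kg and Vdss in L/kg. Oral dose 5 mg/kg, giving Cmax in ng/mL, %F and t1/2 in h.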

[2] = Cmax in rat at 5 mg/kg, po; format: ADME, organism-based; parameters: dose 5 mg/kg, route oral; conditions: in vivo; procedure, shortened: as §1
[3] = Volume of distribution at steady state in rat at 1 mg/kg, iv; format: ADME, organism-based; parameters: dose 1 mg/kg, route intravenous; conditions: in vivo, read-out: Vdss; procedure, shortened: as §1
[4] = Oral bioavailability in rat at 5 mg/kg; format: ADME, organism-based; conditions: in vivo; procedure, shortened: as §1
[5] = Half life in rat at 5 mg/kg, po; format: ADME, organism-based; parameters: dose 5 mg/kg, route oral; conditions: in vivo; procedure, shortened: as §1
[6] = Volume of distribution at steady state in rat at 1 mg/kg, iv administered with methylcellulose; format: ADME, organism-based; parameters: dose 1 mg/kg, route intravenous; conditions: in vivo, read-out: Vdss
[7] = Clearance in rat at 1 mg/kg, iv administered with methylcellulose; format: ADME, organism-based; parameters: dose 1 mg/kg, route intravenous; conditions: in vivo
[8] = Half life in Beagle dog at 1 mg/kg, iv administered with 40% PEG400 and 60% glycerol; format: ADME, organism-based, Canis lupus familiaris; parameters: dose 1 mg/kg, route intravenous; conditions: in vivo
[9] = Half life in rat at 1 mg/kg, iv administered with methylcellulose; format: ADME, organism-based; parameters: dose 1 mg/kg, route intravenous; conditions: in vivo
[10] = Oral bioavailability in rat at 3 mg/kg administered with methylcellulose; format: ADME, organism-based; conditions: in vivo
[11] = Volume of distribution at steady state in Beagle dog at 1 mg/kg, iv administered with 40% PEG400 and 60% glycerol; format: ADME, organism-based, Canis lupus familiaris; parameters: dose 1 mg/kg, route intravenous; conditions: in vivo, read-out: Vdss
[12] = Oral bioavailability in rat at 3 mg/kg administered with lipid emulsion; format: ADME, organism-based; conditions: in vivo
[13] = Clearance in Beagle dog at 1 mg/kg, iv administered with 40% PEG400 and 60% glycerol; format: ADME, organism-based, Canis lupus familiaris; parameters: dose 1 mg/kg, route intravenous; conditions: in vivo
[14] = Oral bioavailability in rat at 3 mg/kg administered with spray-dried dispersion; format: ADME, organism-based; conditions: in vivo

Sequence of Acetyl-CoA carboxylase 2 (O00763 whole entry): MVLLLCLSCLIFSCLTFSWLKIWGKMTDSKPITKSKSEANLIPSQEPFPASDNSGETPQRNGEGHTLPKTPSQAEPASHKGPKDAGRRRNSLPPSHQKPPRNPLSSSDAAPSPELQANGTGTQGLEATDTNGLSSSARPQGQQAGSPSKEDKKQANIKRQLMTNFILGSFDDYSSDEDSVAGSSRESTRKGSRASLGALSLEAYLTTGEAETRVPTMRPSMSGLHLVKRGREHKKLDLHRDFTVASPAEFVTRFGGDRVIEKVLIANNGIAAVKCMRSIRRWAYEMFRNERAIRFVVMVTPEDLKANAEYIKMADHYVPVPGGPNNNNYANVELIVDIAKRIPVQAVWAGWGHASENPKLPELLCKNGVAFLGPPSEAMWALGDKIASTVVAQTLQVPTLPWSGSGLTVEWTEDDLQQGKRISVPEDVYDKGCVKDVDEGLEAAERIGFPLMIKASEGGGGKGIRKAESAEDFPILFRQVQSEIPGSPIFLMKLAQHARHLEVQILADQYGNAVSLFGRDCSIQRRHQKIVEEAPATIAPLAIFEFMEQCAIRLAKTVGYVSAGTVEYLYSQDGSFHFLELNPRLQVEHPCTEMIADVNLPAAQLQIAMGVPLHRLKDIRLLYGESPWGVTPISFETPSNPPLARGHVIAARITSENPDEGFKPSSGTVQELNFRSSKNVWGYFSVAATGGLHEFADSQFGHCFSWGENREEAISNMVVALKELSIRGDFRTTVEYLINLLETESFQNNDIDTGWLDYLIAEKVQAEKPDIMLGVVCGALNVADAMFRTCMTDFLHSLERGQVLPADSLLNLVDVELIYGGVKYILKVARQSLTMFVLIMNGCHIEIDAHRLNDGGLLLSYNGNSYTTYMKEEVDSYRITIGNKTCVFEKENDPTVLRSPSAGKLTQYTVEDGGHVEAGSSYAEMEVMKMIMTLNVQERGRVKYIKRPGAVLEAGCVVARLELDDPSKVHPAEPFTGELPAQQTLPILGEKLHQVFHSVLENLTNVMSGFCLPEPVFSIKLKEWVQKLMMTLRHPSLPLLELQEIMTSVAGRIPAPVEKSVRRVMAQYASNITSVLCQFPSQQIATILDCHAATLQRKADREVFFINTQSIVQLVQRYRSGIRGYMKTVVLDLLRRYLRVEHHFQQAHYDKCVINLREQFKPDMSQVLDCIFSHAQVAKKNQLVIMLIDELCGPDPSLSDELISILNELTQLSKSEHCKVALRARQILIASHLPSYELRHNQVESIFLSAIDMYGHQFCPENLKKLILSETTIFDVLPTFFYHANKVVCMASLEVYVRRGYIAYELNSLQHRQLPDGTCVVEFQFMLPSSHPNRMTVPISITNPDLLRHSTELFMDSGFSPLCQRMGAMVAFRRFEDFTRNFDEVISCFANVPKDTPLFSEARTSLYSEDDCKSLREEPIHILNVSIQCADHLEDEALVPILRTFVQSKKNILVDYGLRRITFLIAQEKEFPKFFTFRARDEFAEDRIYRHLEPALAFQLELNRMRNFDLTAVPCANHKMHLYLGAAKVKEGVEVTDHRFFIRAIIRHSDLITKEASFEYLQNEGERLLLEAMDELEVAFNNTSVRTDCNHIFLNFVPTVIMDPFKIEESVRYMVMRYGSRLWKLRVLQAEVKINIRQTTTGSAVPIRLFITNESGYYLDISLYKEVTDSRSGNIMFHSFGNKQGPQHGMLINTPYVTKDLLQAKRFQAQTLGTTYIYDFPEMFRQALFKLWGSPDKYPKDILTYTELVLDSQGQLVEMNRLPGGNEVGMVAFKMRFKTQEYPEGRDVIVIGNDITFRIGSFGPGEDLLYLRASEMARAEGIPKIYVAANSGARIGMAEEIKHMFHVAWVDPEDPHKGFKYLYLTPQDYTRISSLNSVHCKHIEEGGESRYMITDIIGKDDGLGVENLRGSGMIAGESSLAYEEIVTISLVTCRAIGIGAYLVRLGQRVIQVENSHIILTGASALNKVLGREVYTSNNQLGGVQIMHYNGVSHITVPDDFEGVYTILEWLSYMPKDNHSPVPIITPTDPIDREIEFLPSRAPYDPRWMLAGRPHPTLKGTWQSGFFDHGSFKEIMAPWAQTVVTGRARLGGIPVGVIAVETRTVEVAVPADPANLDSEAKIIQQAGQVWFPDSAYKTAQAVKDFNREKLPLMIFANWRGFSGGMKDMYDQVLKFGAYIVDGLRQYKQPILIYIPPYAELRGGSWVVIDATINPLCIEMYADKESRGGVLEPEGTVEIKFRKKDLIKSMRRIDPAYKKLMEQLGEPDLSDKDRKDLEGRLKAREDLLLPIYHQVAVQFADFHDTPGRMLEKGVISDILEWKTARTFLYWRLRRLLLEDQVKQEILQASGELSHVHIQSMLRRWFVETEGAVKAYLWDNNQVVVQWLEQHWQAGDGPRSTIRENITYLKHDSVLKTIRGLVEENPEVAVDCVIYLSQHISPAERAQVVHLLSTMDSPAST

| SMILES | IC50 (Acetyl-CoA carboxylase 2) [nM] | IC50 (Acetyl-CoA carboxylase 1) [nM] | other results |
| --- | --- | --- | --- |
| COc1cccc2c1C(=O)CC1(CCN(C(=O)c3cccc4cn[nH]c34)CC1)O2 | > 1000 |  |  |
| Cc1cc(C(=O)N2CCC3(CC2)CC(=O)c2c(ccnc2OC(C)C)O3)cc2cn[nH]c12 | 4.5 | 30 |  |
| Cc1ccc2cc(CC3CCN(C(=O)c4cccc5cn[nH]c45)CC3)ccc2n1 |  | 3380 | clearance [1]: 44.3 mL/min/kg; Cmax [2]: 617 ng/mL; Vd [3]: 2.4 L/kg; bioavailability [4]: 45%; half-life [5]: 1.7 h |
| COc1cccc2c1C(=O)CC1(CCN(C(=O)c3cc(C)c4nc[nH]c4c3)CC1)O2 | 126 | 172 |  |
| Cc1noc(C)c1-c1ccc2c(c1)C(=O)CC1(CCN(C(=O)c3cc(C)c4[nH]ncc4c3)CC1)O2 | 6.4 | 13 |  |
| Cc1ccc2cc(CC3CCN(C(=O)c4cccc(-c5cn[nH]c5)c4)CC3)ccc2n1 |  | 1270 |  |
| COc1cccc2c1C(=O)CC1(CCN(C(=O)c3ccc4nc(-c5cccnc5)[nH]c4c3)CC1)O2 | 19 | 26 |  |
| COc1cccc2c1C(=O)CC1(CCN(C(=O)c3ccc4[nH]c(-c5ccccn5)nc4c3)CC1)O2 | 12 | 26 |  |
| Cc1cc(C(=O)N2CCC3(CC2)CC(=O)c2cc(-c4cc[nH]n4)ccc2O3)cc2cn[nH]c12 | 4.5 | 18 |  |
| CCc1cc(C(=O)N2CCC3(CC2)CC(=O)c2c(OC)cccc2O3)cc2cn[nH]c12 | 151 | 102 |  |
| Cc1cc(C(=O)N2CCC3(CC2)CC(=O)c2cc(-c4cnn(C)c4)ncc2O3)cc2cn[nH]c12 |  | 24.6 |  |
| COc1cc2c(cn1)OC1(CCN(C(=O)c3cc(C)c4[nH]ncc4c3)CC1)CC2=O |  | 182 |  |
| CCOc1nccc2c1C(=O)CC1(CCN(C(=O)c3cc(C)c4[nH]ncc4c3)CC1)O2 |  | 61 |  |
| Cc1cc(-c2ccc3c(c2)C(=O)CC2(CCN(C(=O)c4cc(C)c5[nH]ncc5c4)CC2)O3)n[nH]1 | 7.6 | 18 |  |
| Cc1cc2c(cc1C)C(=O)CC1(CCN(C(=O)c3cccc4cn[nH]c34)CC1)O2 | 400 |  |  |
| Cc1cc(C(=O)N2CCC3(CC2)CC(=O)c2nc(N)ccc2O3)cc2cn[nH]c12 |  | 1350 |  |
| COc1cccc2c1C(=O)CC1(CCN(C(=O)c3ccc4nc(-c5ccn(C)n5)[nH]c4c3)CC1)O2 |  | 19 |  |
| COc1cccc2c1C(=O)CC1(CCN(C(=O)c3ccc4nn[nH]c4c3)CC1)O2 | 505 | 2970 |  |
| Cc1cc(C(=O)N2CCC3(CC2)CC(=O)c2ncccc2O3)cc2cn[nH]c12 |  | 154 |  |
| Cn1cc(-c2cc3c(cn2)OC2(CCN(C(=O)c4ccc5nc(-c6ccn(C)n6)[nH]c5c4)CC2)CC3=O)cn1 |  | 975 |  |
| Cc1nc(-c2ccc3c(c2)C(=O)CC2(CCN(C(=O)c4cc(C)c5[nH]ncc5c4)CC2)O3)co1 | 30 | 19 |  |
| COc1cccc2c1C(=O)CC1(CCN(C(=O)c3ccc4[nH]c(C)nc4c3)CC1)O2 | > 1000 | 663 |  |
| COc1cccc2c1C(=O)CC1(CCN(C(=O)c3cc(C)c4[nH]c(C(N)=O)cc4c3)CC1)O2 | 16 | 65 |  |
| Cc1cc2c(cc1C)C(=O)CC1(CCN(C(=O)c3cc(C)c4[nH]ncc4c3)CC1)O2 | 48 | 22 |  |

| SMILES | IC50 (Acetyl-CoA carboxylase 2) [nM] | IC50 (Acetyl-CoA carboxylase 1) [nM] | other results |
| --- | --- | --- | --- |
| Cc1ccc2cc(CC3CCN(C(=O)c4ccnc5ccccc45)CC3)ccc2n1 |  | 8910 |  |
| Cc1n[nH]c2c(C)cc(C(=O)N3CCC4(CC3)CC(=O)c3c(ccnc3OC(C)C)O4)cc12 | 20 | 12 | Vd [6]: 3.3 L/kg; clearance [7]: 31 mL/min/kg; half-life [8]: 6.1 h; half-life [9]: 1.4 h; bioavailability [10]: 32%; Vd [11]: 1.6 L/kg; bioavailability [12]: 8%; clearance [13]: 3.6 mL/min/kg; bioavailability [14]: 52% |
| Cc1ccc2c(n1)C(=O)CC1(CCN(C(=O)c3cc(C)c4[nH]ncc4c3)CC1)O2 |  | 366 |  |
| COc1nccc2c1C(=O)CC1(CCN(C(=O)c3cc(C)c4[nH]ncc4c3)CC1)O2 |  | 86 |  |
| Cc1cc(C(=O)N2CCC3(CC2)CC(=O)c2cc(-c4cnn(C)c4)ccc2O3)cc2cn[nH]c12 |  | 7.5 |  |
| Cc1cc(C(=O)N2CCC3(CC2)CC(=O)c2cc(-c4cn[nH]c4)ccc2O3)cc2cn[nH]c12 |  | 7.4 |  |
| COc1cccc2c1C(=O)CC1(CCN(C(=O)c3ccc4nc(-c5ccnnc5)[nH]c4c3)CC1)O2 |  | 101 |  |
| Cc1cc(C(=O)N2CCC3(CC2)CC(=O)c2cc(-c4ccn(C)n4)ccc2O3)cc2cn[nH]c12 | 6.1 | 31 |  |
| Cc1ncc(-c2ccc3c(c2)C(=O)CC2(CCN(C(=O)c4cc(C)c5[nH]ncc5c4)CC2)O3)o1 | 39 | 17 |  |
| COc1cccc2c1C(=O)CC1(CCN(C(=O)c3ccc4nc(-c5ccncc5)[nH]c4c3)CC1)O2 | 51 | 60 |  |
| COc1cccc2c1C(=O)CC1(CCN(C(=O)c3ccc4nc[nH]c4c3)CC1)O2 | 111 | 216 |  |
| CNC(=O)c1cc2cc(C(=O)N3CCC4(CC3)CC(=O)c3c(OC)cccc3O4)ccc2[nH]1 | 11 | 43 |  |
| Cc1n[nH]c2c(C)cc(C(=O)N3CCC4(CC3)CC(=O)c3ncccc3O4)cc12 | 363 | 249 |  |
| COc1cccc2c1C(=O)CC1(CCN(C(=O)c3ccc4c(C)n[nH]c4c3)CC1)O2 | 164 | 220 |  |
| Cc1cc(C(=O)N2CCC3(CC2)CC(=O)c2c(ccnc2OCC(C)C)O3)cc2cn[nH]c12 | 98 | 23 |  |
| O=C1CC2(CCN(C(=O)c3cccc4cn[nH]c34)CC2)Oc2ccc(Cl)cc21 | 2130 |  |  |
| Cc1ccc2cc(CC3CCN(C(=O)c4cccc(-c5cc[nH]n5)c4)CC3)ccc2n1 |  | 3010 | clearance [1]: 34.1 mL/min/kg; Cmax [2]: 91.5 ng/mL; Vd [3]: 2.8 L/kg; bioavailability [4]: 7%; half-life [5]: 1.8 h |
| COc1cccc2c1C(=O)CC1(CCN(C(=O)c3cc(C)c4[nH]nc(C)c4c3)CC1)O2 | 11 | 42 |  |
| Cc1cc(C)c2c(c1)C(=O)CC1(CCN(C(=O)c3cccc4cn[nH]c34)CC1)O2 | > 1000 |  |  |
| COc1nc(C)cc2c1C(=O)CC1(CCN(C(=O)c3cc(C)c4[nH]ncc4c3)CC1)O2 | 48 | 34 |  |
| COc1cccc2c1C(=O)CC1(CCN(C(=O)c3ccc4[nH]c(C(N)=O)nc4c3)CC1)O2 | 16 | 35 |  |
| COc1cccc2c1C(=O)CC1(CCN(C(=O)c3cc(C)c4[nH]ncc4c3)CC1)O2 | 6.5 | 104 |  |
| Cc1n[nH]c2ccc(C(=O)N3CCC4(CC3)CC(=O)c3ncccc3O4)cc12 | 640 | 766 |  |
| COc1cccc2c1C(=O)CC1(CCN(C(=O)c3ccc4nc(-c5ccccc5)[nH]c4c3)CC1)O2 | 16 | 16 |  |
